Laboratory results taken from ChEMBL document CHEMBL1177638, “Synthesis of pyrrolo[3,2-h]quinolinones with good photochemotherapeutic activity and no DNA damage” (Bioorg Med Chem, 2010).
Calls of active or inactive are those of the source. No cut-off for these calls is given here.

Key:
Nucleic Acid = assay: Binding affinity to salmon testes DNA assessed as intercalation by linear dichroism experiment; format: nucleic-acid assay; conditions: Salmonidae
How it was run: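 Salmon testes DNA was mixed with compound at [Drug]/[DNA] ratios of 0, 0.02 and 0.04 in 10 mM phosphate buffer, pH 7.2. Samples were oriented in a rotating cylindrical flow cuvette (0.14 cm path, 800 rpm), and linear dichroism spectra were recorded over roughly 250–450 nm.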

LoVo [1] = assay: Phototoxicity against human LoVo cells irradiated with 3.75 J/cm'2 after 72 hrs by MTT assay; format: functional, cell-based; conditions: light or radiation study
How it was run: (§1)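 Cells were seeded at 8 × 10³ and preincubated 18 h at 37 °C, 5% CO₂. Jurkat and K-562 grew in RPMI-1640, MCF-7 and NCTC-2544 in DMEM, and LoVo in Ham's F12, all with 10% FBS plus penicillin and streptomycin. Compounds in DMSO were diluted in HBSS, pH 7.2 (range 20–0.31; DMSO ≤1%) and applied 30 min at 37 °C. Wells were then UV-A irradiated (365 nm; 2.5 or 3.75 J/cm²), medium was replaced, and MTT was read after 72 h.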

[2] = Phototoxicity against human sNCTC-2544 cells irradiated with 3.75 J/cm'2 after 72 hrs by MTT assay; format: functional, cell-based; conditions: NCTC-2544, light or radiation study; how it was run: as §1
MCF7 [3] = assay: Phototoxicity against human MCF7 cells irradiated with 3.75 J/cm'2 after 72 hrs by MTT assay; format: functional, cell-based; conditions: MCF7, light or radiation study; how it was run: as §1
Jurkat [4] = assay: Cell cycle arrest in human Jurkat cells assessed as accumulation in S phase at 1 uM irradiated with 20 J/cm'2 after 24 hrs by flow cytometry; format: functional
How it was run: (§2)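 Exponentially growing Jurkat cells (5 × 10⁵) were irradiated with compound present. Drug was removed, and cells were kept 24 h in RPMI-1640, fixed in ice-cold 70% ethanol, and treated overnight with RNAse (10 KU/mL) in PBS. Cells were stained with propidium iodide and run on a flow cytometer, with DNA content reported as the fraction of cells in each cycle phase.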

[5] = Phototoxicity against human sNCTC-2544 cells irradiated with 2.5 J/cm'2 after 72 hrs by MTT assay; format: functional, cell-based; conditions: NCTC-2544, light or radiation study; how it was run: as §1
LoVo [6] = assay: Phototoxicity against human LoVo cells irradiated with 2.5 J/cm'2 after 72 hrs by MTT assay; format: functional, cell-based; conditions: light or radiation study; how it was run: as §1
Jurkat [7] = assay: Induction of lipid peroxidation in human Jurkat cells irradiated with 2.5 J/cm'2 assessed as increase in malondialdehyde production after 24 hrs by TBARS assay relative to untreated control; format: functional, cell-based
How it was run: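 Jurkat cells (500,000) were irradiated (2.5 J/cm²) with compound present and incubated 24 h. Supernatant was kept with BHT, and cells were lysed in 1% SDS, with protein measured by the Peterson method. Malondialdehyde was measured by thiobarbituric acid reaction (fluorescence, 553 nm) against a 1,1,3,3-tetraethoxypropane standard curve. Results are given as nmol TBARS normalized to protein.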

Jurkat [8] = assay: Induction of apoptosis in human Jurkat cells assessed as lysosomal dysfunction at 1 uM after 2 hrs post-irradiation with 2.5 J/cm'2 using acridine orange dye by flow cytometry; format: functional
How it was run: (§3)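 Jurkat cells were irradiated (2.5 J/cm²) with compound present and collected at 2 and 4 h. They were resuspended in RPMI-1640 containing acridine orange, and the percentage of red-fluorescent cells (intact lysosomes) was scored by flow cytometry. Values are mean ± SD of at least three independent experiments.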

Jurkat [9] = assay: Induction of apoptosis in human Jurkat cells assessed as induction of loss of membrane potential at 1 uM after 4 hrs post irradiation with 20 J/cm'2 using JC1 staining by FACS; format: functional
How it was run: (§4)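 Irradiated Jurkat cells treated with compound were collected 2 and 4 h after irradiation and resuspended in HBSS containing JC-1. Green (FL1) and orange (FL2) fluorescence were read by flow cytometry, with at least 10,000 events per sample. Values are mean ± SD of at least three independent experiments.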

Jurkat [10] = assay: Induction of apoptosis in human Jurkat cells assessed as lysosomal dysfunction at 1 uM after 4 hrs post-irradiation with 2.5 J/cm'2 using acridine orange dye by flow cytometry; format: functional; how it was run: as §3
Jurkat [11] = assay: Induction of apoptosis in human Jurkat cells assessed as induction of loss of membrane potential at 1 uM after 4 hrs post-irradiation with 20 J/cm'2 by flow cytometry; format: functional; how it was run: as §4
Jurkat [12] = assay: Induction of apoptosis in human Jurkat cells assessed as induction of loss of membrane potential at 1 uM after 2 hrs post-irradiation with 20 J/cm'2 by flow cytometry; format: functional; how it was run: as §4
Jurkat [13] = assay: Cell cycle arrest in human Jurkat cells assessed as accumulation in G1 phase at 1 uM irradiated with 25 J/cm'2 after 24 hrs by flow cytometry
Jurkat [14] = assay: Phototoxicity against human Jurkat cells irradiated with 2.5 J/cm'2 after 72 hrs by MTT assay; format: functional, cell-based; conditions: light or radiation study; how it was run: as §1
Jurkat [15] = assay: Induction of apoptosis in human Jurkat cells assessed as increase in mitochondrial ROS production at 1 uM after 6 hrs post-irradiation with 2.5 J/cm'2 by FACS analysis; format: functional
How it was run: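 Jurkat cells were irradiated (2.5 J/cm²) with compound present and collected 6 h later. They were resuspended in HBSS with hydroethidine and DCFDA (2.5 and 5, respectively) and held at 37 °C for 15 or 30 min. Flow cytometry used 488 nm excitation, reading 620 nm for HE and 530 nm for DCF, with at least 10,000 events. Values are mean ± SD, three independent experiments.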

K562 [16] = assay: Phototoxicity against human K562 cells irradiated with 2.5 J/cm'2 after 72 hrs by MTT assay; format: functional, cell-based; conditions: K562, light or radiation study; how it was run: as §1
Jurkat [17] = assay: Induction of apoptosis in human Jurkat cells assessed as induction of loss of membrane potential at 1 uM after 2 hrs post-irradiation with 20 J/cm'2 using JC1 staining by FACS; format: functional; how it was run: as §4
Jurkat [18] = assay: Cell cycle arrest in human Jurkat cells assessed as accumulation in subG1 phase at 1 uM irradiated with 20 J/cm'2 after 24 hrs by flow cytometry; format: functional; how it was run: as §2
Jurkat [19] = assay: Cell cycle arrest in human Jurkat cells assessed as accumulation in G2/M phase at 1 uM irradiated with 25 J/cm'2 after 24 hrs by flow cytometry
MCF7 [20] = assay: Phototoxicity against human MCF7 cells irradiated with 2.5 J/cm'2 after 72 hrs by MTT assay; format: functional, cell-based; conditions: MCF7, light or radiation study; how it was run: as §1
Jurkat [21] = assay: Induction of apoptosis in human Jurkat cells assessed as phosphatidylserine esposure after 2 hrs using annexin-V FITC and PI staining by flow cytometry; format: functional, cell-based
How it was run: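 Jurkat cells (100,000) were irradiated (2.5 J/cm²) with compound present and centrifuged 30 min, 1 h or 2 h later. They were stained with Annexin V-FITC/PI for 15 min in the dark, and FITC (FL1) and PI (FL3) were read by flow cytometry, with at least 10,000 events. Cells were classed as intact, early apoptotic, late apoptotic/necrotic or necrotic. Values are the mean of three experiments.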

Jurkat [22] = assay: Phototoxicity against human Jurkat cells irradiated with 3.75 J/cm'2 after 72 hrs by MTT assay; format: functional, cell-based; conditions: light or radiation study; how it was run: as §1
Jurkat [23] = assay: Induction of apoptosis in human Jurkat cells assessed as increase in mitochondrial ROS production at 2.5 uM after 6 hrs post-irradiation with 2.5 J/cm'2 by FACS analysis; format: functional
How it was run: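 Jurkat cells were collected 6 h after UV-A irradiation (2.5 J/cm²) with the compound and resuspended in HBSS with hydroethidine 2.5 µM or DCFDA 5 µM. They were incubated at 37 °C for 15 or 30 min. Flow cytometry used 488 nm excitation, with emission at 620 nm (HE) or 530 nm (DCF), acquiring ≥10,000 events. Values are means ± SD of three independent experiments.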

K562 [24] = assay: Phototoxicity against human K562 cells irradiated with 3.75 J/cm'2 after 72 hrs by MTT assay; format: functional, cell-based; conditions: K562, light or radiation study; how it was run: as §1

Compound | IC50 (LoVo [1]) [nM] | IC50 [2] [nM] | IC50 (MCF7 [3]) [nM] | IC50 [5] [nM] | IC50 (LoVo [6]) [nM] | IC50 (Jurkat [14]) [nM] | IC50 (K562 [16]) [nM] | IC50 (MCF7 [20]) [nM] | IC50 (Jurkat [22]) [nM] | IC50 (K562 [24]) [nM] | also measured
CCOC(=O)c1cc2c(n1Cc1ccc(OC)cc1)-c1[nH]c(=O)c(S(=O)(=O)c3ccccc3)cc1CC2 | 1000 | 1600 | 1300 | 1900 | 1100 | 800 | 1000 | 1600 | 700 | 900 | Activity (Nucleic Acid): inactive; Activity (Jurkat [4]): 6.1%; Activity (Jurkat [7]): Dose-dependent effect; Activity (Jurkat [8]): 58.5%; Activity (Jurkat [9]): 25.86%; Activity (Jurkat [10]): 63.16%; Activity (Jurkat [11]): 47.07%; Activity (Jurkat [12]): 44.43%; Activity (Jurkat [13]): 12.6%; Activity (Jurkat [15]): 79.08%; Activity (Jurkat [17]): 55.57%; Activity (Jurkat [18]): 74.7%; Activity (Jurkat [19]): 6.6%; Activity (Jurkat [21]): Active; Activity (Jurkat [23]): Active
Cc1ccc(Cn2ccc3c2-c2[nH]c(=O)c(S(=O)(=O)c4ccccc4)cc2CC3)cc1 | 2300 | 2600 | 2400 | 3300 | 2700 | 1600 | 2700 | 3800 | 1200 | 2400 | –
O=c1[nH]c2c(cc1S(=O)(=O)c1ccccc1)CCc1ccn(-c3ccccc3)c1-2 | > 20000 | > 20000 | > 20000 | > 20000 | > 20000 | > 20000 | > 20000 | > 20000 | > 20000 | > 20000 | –
O=c1[nH]c2c(cc1S(=O)(=O)c1ccccc1)CCc1ccn(Cc3ccccc3)c1-2 | 2200 | 5500 | 1700 | 7500 | 2600 | 1300 | 4800 | 4000 | 1100 | 3300 | –
N#Cc1cc2c([nH]c1=O)-c1c(ccn1S(=O)(=O)c1ccccc1)CC2 | > 20000 | > 20000 | > 20000 | > 20000 | > 20000 | > 20000 | > 20000 | > 20000 | > 20000 | > 20000 | –
CCOC(=O)c1cc2c(n1Cc1ccccc1)-c1[nH]c(=O)c(S(=O)(=O)c3ccccc3)cc1CC2 | 800 | 1000 | 800 | 1100 | 900 | 800 | 900 | 900 | 600 | 600 | Activity (Nucleic Acid): inactive; Activity (Jurkat [4]): 8.2%; Activity (Jurkat [7]): Dose-dependent effect; Activity (Jurkat [8]): 29.76%; Activity (Jurkat [9]): 32.82%; Activity (Jurkat [10]): 55.82%; Activity (Jurkat [11]): 67.18%; Activity (Jurkat [12]): 24.26%; Activity (Jurkat [13]): 16.1%; Activity (Jurkat [15]): 24.4%; Activity (Jurkat [17]): 75.74%; Activity (Jurkat [18]): 68.5%; Activity (Jurkat [19]): 7.2%; Activity (Jurkat [21]): Active; Activity (Jurkat [23]): Active
CCOC(=O)c1cc2c([nH]1)-c1[nH]c(=O)c(S(=O)(=O)c3ccccc3)cc1CC2 | 4600 | 7200 | 4300 | 9300 | 5500 | 3500 | 6100 | 6100 | 2500 | 5300 | –
COc1ccc(Cn2ccc3c2-c2[nH]c(=O)c(S(=O)(=O)c4ccccc4)cc2CC3)cc1 | 2000 | 2700 | 1800 | 4300 | 2800 | 1600 | 3100 | 4200 | 1200 | 2500 | –
O=c1[nH]c2c(cc1S(=O)(=O)c1ccccc1)CCc1ccn(S(=O)(=O)c3ccccc3)c1-2 | > 20000 | > 20000 | > 20000 | > 20000 | > 20000 | > 20000 | > 20000 | > 20000 | > 20000 | > 20000 | –
CCOC(=O)c1cc2c(n1Cc1ccc(C)cc1)-c1[nH]c(=O)c(S(=O)(=O)c3ccccc3)cc1CC2 | 1000 | 2200 | 1400 | 2700 | 1600 | 1500 | 1300 | 1700 | 1200 | 1000 | –
Cn1ccc2c1-c1[nH]c(=O)c(S(=O)(=O)c3ccccc3)cc1CC2 | > 20000 | > 20000 | > 20000 | > 20000 | > 20000 | > 20000 | > 20000 | > 20000 | > 20000 | > 20000 | –
O=c1[nH]c2c(cc1S(=O)(=O)c1ccccc1)CCc1cc[nH]c1-2 | > 20000 | > 20000 | > 20000 | > 20000 | > 20000 | > 20000 | > 20000 | > 20000 | > 20000 | > 20000 | –
